Assays:
A549 = assay: Cytotoxicity against human A549 cells after 48 hrs by SRB assay; format: functional, cell-based; conditions: A549, 48 h
Procedure, shortened: (§1)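 Quantitative staining of cellular protein with sulforhodamine B across human tumour lines A549, SK-OV-3, SK-MEL-2 and Bt549; IC50 derived. Etoposide served as positive control.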

SK-OV-3 = assay: Cytotoxicity against human SKOV3 cells after 48 hrs by SRB assay; format: functional, cell-based; conditions: SK-OV-3, 48 h; procedure, shortened: as §1
SK-MEL-2 = assay: Cytotoxicity against human SK-MEL-2 cells after 48 hrs by SRB assay; format: functional, cell-based; conditions: SK-MEL-2, 48 h; procedure, shortened: as §1
BT-549 = assay: Cytotoxicity against human BT549 cells after 48 hrs by SRB assay; format: functional, cell-based; conditions: BT-549, 48 h; procedure, shortened: as §1
BV-2 = assay: Antiinflammatory activity in mouse BV2 cells assessed as inhibition of LPS-induced nitrite production after 24 hrs by Griess assay; format: functional, cell-based; conditions: BV-2, 24 h
Procedure, shortened: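 BV-2 microglia seeded at 4 × 10^4 cells/well, exposed to graded doses of compounds with LPS stimulation. Nitrite quantified against a sodium nitrite standard curve; IC50 taken as the concentration giving 50% inhibition of NO production. L-NMMA as positive control. Mean ± SD of three independent experiments.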

[1] = Cytotoxicity against mouse BV2 cells assessed as cell viability at 20 uM after 24 hrs by MTT assay relative to control; format: cell-based, BV-2; conditions: read-out: Activity
Procedure, shortened: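 BV-2 cells seeded at 4 × 10^4 cells/well, treated with 20 μM compound; viability read by MTT and expressed as percent. Mean ± SD of three independent experiments.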

C6 = assay: Neuroprotective activity in rat C6 cells assessed as NGF secretion at 20 uM after 24 hrs by ELISA relative to control; format: functional
Procedure, shortened: (§2)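 C6 cells seeded at 1 × 10^5 cells/well; after 1 d switched to serum-free DMEM with 20 μM compound for 24 h. NGF in conditioned medium measured by ELISA as percent of untreated control (100%); viability by MTT as percent. 6-shogaol as positive control.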

[2] = Cytotoxicity against rat C6 cells assessed as cell viability at 20 uM after 24 hrs by MTT assay relative to control; format: cell-based; conditions: read-out: Activity; procedure, shortened: as §2

Q: For COc1cc([C@@H]2c3cc4c(cc3[C@@H](O[C@@H]3O[C@@H]5CO[C@@H](C)O[C@H]5[C@H](O)[C@H]3O)[C@H]3COC(=O)[C@H]23)OCO4)cc(OC)c1O [ETOPOSIDE], which IC50 (A549) is on record?
A: Its IC50 is 0.92 µM.

Q: What about the IC50 (SK-OV-3) of the same compound?
A: The IC50 was 1.95 µM.

Q: And the IC50 (SK-MEL-2)?
A: The IC50 was 1.1 µM.

Q: And the IC50 (BT-549)?
A: Its IC50 is 1.24 µM.

Q: Which results are given for O=c1c(O[C@@H]2O[C@H](CO)[C@@H](O)[C@H](O)[C@H]2O)c(-c2ccc(O)c(O)c2)oc2cc(O)cc(O)c12 [ISOQUERCETIN]?
A: IC50 (BV-2): 55.6 µM; viability at 24 h, 20 µM [1]: 95.6%; Activity (C6): 98.67%; viability at 24 h, 20 µM [2]: 107%; IC50 (A549): > 10 µM; IC50 (SK-OV-3): > 10 µM; IC50 (SK-MEL-2): > 10 µM; IC50 (BT-549): > 10 µM

Q: With O=c1c(O)c(-c2ccc(O)cc2)oc2cc(O)cc(O)c12 [KAEMPFEROL] as the compound, how does the IC50 (BV-2) read?
A: The IC50 was 8.86 µM.

Q: And the viability at 24 h, 20 µM [1]?
A: The viability at 24 h, 20 µM was 119%.

Q: What about the Activity (C6) of the same compound?
A: Its Activity is 115.98%.

Q: What about the viability at 24 h, 20 µM [2] of the same compound?
A: Its viability at 24 h, 20 µM is 97.2%.

Q: And the IC50 (A549)?
A: Its IC50 is > 10 µM.

Q: And the IC50 (SK-OV-3)?
A: Its IC50 is > 10 µM.

Q: What about the IC50 (SK-MEL-2) of the same compound?
A: The IC50 was > 10 µM.

Q: And the IC50 (BT-549)?
A: The IC50 was > 10 µM.

Q: Which results are given for C[C@@H]1O[C@@H](OC[C@H]2O[C@@H](Oc3c(-c4ccc(O)cc4)oc4cc(O)cc(O)c4c3=O)[C@H](O)[C@@H](O)[C@@H]2O)[C@H](O)[C@H](O)[C@H]1O [NICOTIFLOROSIDE]?
A: IC50 (BV-2): 44.4 µM; viability at 24 h, 20 µM [1]: 97.9%; Activity (C6): 97.59%; viability at 24 h, 20 µM [2]: 99.6%; IC50 (A549): > 10 µM; IC50 (SK-OV-3): > 10 µM; IC50 (SK-MEL-2): > 10 µM; IC50 (BT-549): > 10 µM

Q: With O=c1c(O)c(-c2ccc(O)c(O)c2)oc2cc(O)cc(O)c12 [QUERCETIN] as the compound, how does the IC50 (BV-2) read?
A: The IC50 was 19.1 µM.

Q: What about the viability at 24 h, 20 µM [1] of the same compound?
A: Its viability at 24 h, 20 µM is 101%.

Q: And the Activity (C6)?
A: The Activity was 118.77%.

Q: What about the viability at 24 h, 20 µM [2] of the same compound?
A: Its viability at 24 h, 20 µM is 103%.

Q: What about the IC50 (A549) of the same compound?
A: Its IC50 is > 10 µM.

Q: And the IC50 (SK-OV-3)?
A: The IC50 was > 10 µM.

Q: And the IC50 (SK-MEL-2)?
A: The IC50 was > 10 µM.

Q: And the IC50 (BT-549)?
A: The IC50 was > 10 µM.

Q: Which IC50 (BV-2) does the source give for C[C@@H]1O[C@@H](OC[C@H]2O[C@@H](Oc3c(-c4ccc(O)c(O)c4)oc4cc(O)cc(O)c4c3=O)[C@H](O)[C@@H](O)[C@@H]2O)[C@H](O)[C@H](O)[C@H]1O [RUTIN] here?
A: The IC50 was 24.3 µM.

Q: And the viability at 24 h, 20 µM [1]?
A: Its viability at 24 h, 20 µM is 99.2%.

Q: What about the Activity (C6) of the same compound?
A: Its Activity is 108.27%.

Q: What about the viability at 24 h, 20 µM [2] of the same compound?
A: The viability at 24 h, 20 µM was 113%.

Q: What about the IC50 (A549) of the same compound?
A: Its IC50 is > 10 µM.

Q: And the IC50 (SK-OV-3)?
A: Its IC50 is > 10 µM.

Q: And the IC50 (SK-MEL-2)?
A: The IC50 was > 10 µM.

Q: What about the IC50 (BT-549) of the same compound?
A: Its IC50 is > 10 µM.

Q: For CCCCC/C=C/C(=O)CCc1ccc(O)c(OC)c1 [SHOGAOL], which Activity (C6) is on record?
A: The Activity was 143.74%.

Q: What about the viability at 24 h, 20 µM [2] of the same compound?
A: Its viability at 24 h, 20 µM is 104%.

Q: Which results are given for CNC(=N)NCCC[C@H](N)C(=O)O [TILARGININE]?
A: IC50 (BV-2): 21.2 µM; viability at 24 h, 20 µM [1]: 120%

From ChEMBL document CHEMBL4014266, “Anti-Neurodegenerative Biflavonoid Glycosides from Impatiens balsamina” (J Nat Prod, 2017)
